Only some compounds are listed: those with a hit (about 2.1% of all), similar ones and a draw of the others.
FXIIa inh 1536: factor XIIa (human) inhibition; hit rate 0.3% among 220,000; P00748; inhibition, % at 5 µM; purified FXIIa, Boc-QGR-AMC fluorogenic substrate, 2 h; in the data active = inhibition above about 40%;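 also: 0% = enzyme with no compound and 100% = blank without enzyme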
FXIa inh 1536: blocks human coagulation factor XIa protease activity. purified FXIa, Boc-Glu-Ala-Arg-AMC fluorogenic substrate. inhibition, % at 5 µM. hit rate 0.14% among 220,000. AID 798;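 active = inhibition of at least 40%; inactive = inhibition below 40%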;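 also: fluorescence of freed AMC excited at 355 nm; 0% = enzyme without compound and 100% = no enzyme blank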
Thrombin inh: blocks human thrombin protease activity. P00734. inhibition, % at 5 µM. hit rate 0.26% among 220,000. alpha-thrombin, Boc-VPR-AMC fluorogenic substrate cleavage;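 active = inhibition at or above 40%; inactive = inhibition below 40%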;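 also: 0% = enzyme with no compound and 100% = wells without enzyme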
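signal = AMC fluorescence, 355/460 nm | material = human alpha-thrombin enzyme | control set = enzyme without compound as high, wells lacking enzyme as low | times = reaction at room temperature | read-out basis = percent inhibition scaled between no-compound controls and no-enzyme blanks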
EP2 modulator: modulates human prostaglandin E2 receptor EP2 signaling. hit rate 0.83% among 260,000. EP2-expressing cells, cAMP HTRF FRET, PGE2 co-stimulation. induction, % at 25 µM. P43116;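 active = compounds whose cAMP rise, as percent of the full-agonist control response, exceeds 60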;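 also: rat C6 glioma line stably carrying human EP2 under a CMV promoter; the protocol text gives 20 µM as final concentration; 100% = response of wells given 1 µM PGE2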
hK5 inh: kallikrein 5 (human) inhibition; inhibition, % at 5 µM; hit rate 0.59% among 210,000; AID 873; Q9Y337; recombinant hK5, fluorogenic AMC substrate cleavage;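 active = inhibition of 40% or more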;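 also: 0% = enzyme controls without compound and 100% = no-enzyme blanks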
Target sequence (Q9Y337 67-293 limits assumed): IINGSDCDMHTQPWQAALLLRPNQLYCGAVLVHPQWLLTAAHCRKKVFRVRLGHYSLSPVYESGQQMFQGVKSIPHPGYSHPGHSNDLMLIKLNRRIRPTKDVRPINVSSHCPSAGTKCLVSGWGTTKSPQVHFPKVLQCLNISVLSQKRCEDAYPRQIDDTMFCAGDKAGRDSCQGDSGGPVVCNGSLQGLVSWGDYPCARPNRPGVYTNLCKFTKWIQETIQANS
PGE2 EP2 inh: EP2 receptor (human) inhibition; C6 glioma cells expressing human EP2, cAMP TR-FRET; cells stimulated with saturating PGE2; inhibition, % at 25 µM; hit rate 0.52% among 260,000; AID 1422;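 active = percent inhibition above 40 after rounding to a whole number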;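 also: rat C6 glioma host cells with rolipram phosphodiesterase inhibitor present; the protocol text gives 20 µM as final concentration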
* marks the source's active call; other numbers are inactive results; . = no result shown; ! = a repeat was not active.

SMILES	FXIIa inh 1536	FXIa inh 1536	Thrombin inh	EP2 modulator	hK5 inh	PGE2 EP2 inh
Cn1ccnc1C(NC(=O)c1nccc2ccccc12)c1ccc(F)c(F)c1 (stereo unspecified)	.	.	.	-41	.	4
CCc1cc(NCCc2cnc[nH]2)n2nc3nc(C)cc(C)c3c2n1	.	.	.	-21	.	2
COc1ccc(OC)c(CN2CCN(C(=O)c3cccc4ccccc34)CC2)c1	17	-1	4	18	44*	21
Nc1ccc2c(c1)Cc1cc([N+](=O)[O-])ccc1-2	12	2	0	-67	5	8
O=C1CNCCCN2CCN(CCCNCC(=O)Nc3ccc(cc3)S(=O)(=O)c3ccc(cc3)NC(=O)CNCCCN3CCN(CCCNCC(=O)Nc4ccc(cc4)S(=O)(=O)c4ccc(cc4)N1)CC3)CC2	.	.	.	7	.	42*
O=[N+]([O-])c1ccc2ncccc2c1CCc1c([N+](=O)[O-])ccc2ncccc12	.	.	.	4	.	53*
COc1ccc(/C=N/n2c(=S)n(C)c3ccccc32)cc1OC	3	-10	-7	58	-2	0
Cc1cc(C(=O)NCC(=O)OCC(=O)N(C2CCCCC2)C2CCCCC2)ccc1[N+](=O)[O-]	4	-1	-7	63*	-13	4
COCCn1c(SCC(=O)Nc2c(C)cccc2C)nnc1-c1ccoc1C	.	.	.	-10	.	6
CCc1cccc2[nH]c3cc([N+](=O)[O-])ccc3c12	1	9	-3	65*	-3	7
COc1ccccc1CN(Cc1cc2cc(C)ccc2[nH]c1=O)Cc1nnnn1C1CCCC1	.	.	.	65*	.	6
Cc1ccc(C(O)CN2CCC(O)(c3ccc(F)cc3)CC2)cc1 (stereo unspecified)	.	.	.	-50	.	9
CC1CN(CC(=O)Nc2nc3cc(Cl)ccc3s2)CC(C)O1 (stereo unspecified)	.	.	.	-73	.	17
CC(C)CC(=O)NC(=S)Nc1ccccc1N1CCCC1	-1	-16	-7	-21	26	3
O=C(Nc1ncnc2c1ncn2C1OC(COC(=O)c2ccccc2)C(F)C1O)c1ccccc1 (stereo unspecified)	9	-2	-1	-10	-19	20
CC(C)(C)C(=O)NC1CC2CCCC(C1)N2CC(=O)NCc1cccs1 (stereo unspecified)	.	.	.	-36	.	8
CC1=CCC2C(=O)N(C(C)c3ccccc3)C(=O)C2C1 (stereo unspecified)	13	64*	1	21	-6	7
CC(C)c1nc2ccccc2c2nnc(SCC(=O)Nc3nc4c(s3)CCCC4)n12	.	.	.	64*	.	16
CO/N=C(\N)c1nonc1N	25	58*	17	7	22	11
CCOC(=O)c1[nH]c(C)c(C(=O)Nc2ccc(C)cc2C)c1C	21	10	-1	-13	80*	9
Cn1cc(C(=O)NCc2cccs2)c(=O)c2cc(S(=O)(=O)N3CCCC3)ccc21	3	-2	74*	-64	-6	9
CC1CCN(c2nc3c(c(=O)[nH]2)CCN(Cc2ccccc2O)C3)CC1	.	.	.	-34	.	6
Cc1ccc(NC(=S)N2CCCC(c3nc4ccccc4[nH]3)C2)c(C)c1 (stereo unspecified)	.	.	.	-46	.	22
CCc1cc2cc(C)cc(C)c2nc1SCC(=O)NCc1ccc2c(c1)OCO2	.	.	.	70*	.	14
CCCOc1ccc(N2CC(C(=O)Nc3ccc(C(C)=O)cc3)CC2=O)cc1 (stereo unspecified)	.	.	.	3	.	10
SMILES	FXIIa inh 1536	FXIa inh 1536	Thrombin inh	EP2 modulator	hK5 inh	PGE2 EP2 inh
Cc1ccc(CN(CCCn2ccnc2)Cc2cccn2-c2cccc(F)c2)o1	.	.	.	62*	.	4
Cc1ccc(Oc2ccccc2/C=C2\SC(=O)N(C)C2=O)cc1	23	16	21	35	51*	6
CCn1c(CSc2nc3ccccc3s2)n[nH]c1=S	-6	-13	0	7	-3	4
Cc1sc(NC(=O)CSc2nnnn2C2CCCC2)c(C#N)c1C	44*	20	-10	-10	-9	-7
COc1ccc(N/C(=N\c2nc(C)cc(C)n2)NC(C)=O)cc1OC	13	1	50*	30	-5	4
O=Cc1ccccc1-n1cccn1	3	-1	0	-9	-1	2
COC(=O)c1ccc(C2C(C(=O)OC(C)C)=C(N)OC3=C2C(=O)CC(C)(C)C3)cc1 (stereo unspecified)	.	.	.	65*	.	3

Screening results (PubChem)
